Screening data: PubChem, several laboratories
PAFAH1B2 FP inh = PAFAH1B2 (human) inhibition | P68402 | recombinant PAFAH1B2, FP-rhodamine activity probe, fluorescence polarization | inhibition, % at 3.39 µM | 1.2% of 340,000 active | AID 492953;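 active = inhibition above the mean of all tested compounds plus 3 SD, cut at about 24% in these data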;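 note: 0% = enzyme with DMSO and 100% = wells lacking PAFAH1B2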
Target sequence (P68402 whole entry, looked up): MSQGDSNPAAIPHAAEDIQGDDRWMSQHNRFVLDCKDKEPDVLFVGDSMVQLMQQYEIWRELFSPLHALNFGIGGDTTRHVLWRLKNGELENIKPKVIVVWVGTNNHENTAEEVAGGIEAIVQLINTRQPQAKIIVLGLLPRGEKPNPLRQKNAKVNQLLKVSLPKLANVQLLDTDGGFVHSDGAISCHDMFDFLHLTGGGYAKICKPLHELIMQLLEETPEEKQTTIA
PAFAH2 FP inh = inhibitors of human PAFAH2; Q99487; inhibition, % at 3.39 µM; recombinant PAFAH2, FP-rhodamine activity probe, fluorescence polarization; AID 492956; 0.99% of 340,000 active;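 active = inhibition above the mean over all tested compounds plus 3 SD, cut at about 30% in these data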;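 note: inhibitors block probe labeling of enzyme so polarization drops; 0% = enzyme with DMSO and 100% = wells lacking PAFAH2 protein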
Apaf1 inhib = blocks human Apaf-1 apoptosome activity. O14727. reconstituted apoptosome caspase-3 activity, DEVD-Rh110 fluorescence. inhibition, % at 20 µM. 0.71% of 330,000 active. AID 489030; active = inhibition of at least 40% at 20 µM;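 note: plate controls were DMSO wells for no effect and DEVD-CHO caspase inhibitor wells for full effect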
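Assay system – apoptosome proteins · Medium – Hepes buffer, pH 7.5 · Also added – cytochrome c with DEVD-Rh110 · Timing – 30 min compound preincubation, 50 min activation, room temperature · Detection – Rh110 fluorescence, excitation 480 nm, emission 540 nm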
PAFAH1B3 FP inh = inhibitors of human PAFAH1B3; Q15102; recombinant PAFAH1B3, FP-rhodamine probe, fluorescence polarization; inhibition, % at 3.39 µM; 0.28% of 340,000 active; AID 492972;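 active = inhibition above the screen-wide average of all tested compounds plus 3 SD, cut at about 25% in these data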;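 note: 0% = enzyme with DMSO only and 100% = wells lacking PAFAH1B3 protein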
Target sequence (Q15102 whole entry, looked up): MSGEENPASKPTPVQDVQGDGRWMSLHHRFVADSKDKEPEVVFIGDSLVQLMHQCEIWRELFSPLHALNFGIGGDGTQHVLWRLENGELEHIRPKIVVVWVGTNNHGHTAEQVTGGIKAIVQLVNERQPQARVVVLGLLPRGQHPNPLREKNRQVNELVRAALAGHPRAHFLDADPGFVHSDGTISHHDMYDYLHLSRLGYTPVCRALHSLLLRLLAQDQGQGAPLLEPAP
pPAFAH FP inh = inhibitors of human plasma PAF acetylhydrolase (pPAFAH). recombinant pPAFAH, FP-rhodamine probe fluorescence polarization. Q13093. 1.5% of 330,000 active. AID 463082. inhibition, % at 3.39 µM;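 active = inhibition above the mean inhibition across the screen plus 3 SD, cut at about 25% in these data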;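 note: inhibitors block binding of the rhodamine activity-based probe so polarization drops; 0% = enzyme with DMSO and 100% = wells lacking pPAFAH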
Apaf-1 inh conf = confirmation of Apaf-1 inhibitors. shares compounds with Apaf1 inhib. reconstituted apoptosome, caspase-3 DEVD-Rh110 fluorescence. inhibition, % at 20 µM. 25% of 1,800 active. AID 504614;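 active = mean inhibition of at least 40% at 20 µM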;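 note: plate controls were DMSO wells for no effect and DEVD-CHO caspase inhibitor control wells for full effect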
Rh110 quench = Rh110 signal interference in Apaf-1 inhibitor counter-screen. shares compounds with Apaf1 inhib. Rh110 fluorescence interference, quenched caspase reaction. activation (fluorescence interference), % at 20 µM. 1,800 tested, under 10 active. AID 504615;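 active = signal rise of 40% or more at 20 µM, treated as a fluorescence artifact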
Fluor interf inh = shows fluorescence interference in the Apaf-1 inhibitor assay format | shares compounds with Apaf1 inhib | fluorescence interference counterscreen, Apaf-1 assay format | IC50, µM | 460 tested, under 10 active | AID 588538; call rule not given here
* = called active by the depositor; . = not tested or not shown. Shown are actives, neighbours in structure and some others; about 3.1% of the full set was active somewhere.

SMILES	PAFAH1B2 FP inh	PAFAH2 FP inh	Apaf1 inhib	PAFAH1B3 FP inh	pPAFAH FP inh	Apaf-1 inh conf	Rh110 quench	others
CC(=O)OCCNc1cc(N2CCN(C)CC2)c2noc3c2c1C(=O)c1ccccc1-3	6.0	11.2	.	2.9	.	.	.
CC(=O)N/N=C/c1c(C)[nH]n(-c2ccccc2)c1=O	9.9	0.5	0.9	6.3	-2.7	.	.
CCc1ccccc1OC[C@@H](O)CN[C@H]1CCCc2ccccc21	-2.8	-2.2	46.0*	8.3	2.1	1.2	-3.5
O=C(CNS(=O)(=O)c1ccccc1)N1CCc2ccccc2C1	-3.0	-1.3	-13.1	-4.3	-1.1	.	.
CCOC(=O)C1CCN(C(=O)c2ccc3c(c2)NC(=O)/C(=C\c2cccc(C)c2)S3)CC1	1.7	-3.3	40.0*	4.4	-0.8	22.3	1.1
C=CCn1c(SCC(=O)N(CC)C2CCS(=O)(=O)C2)nnc1-c1ccccc1 (stereo not drawn)	-5.3	1.4	61.4*	7.3	-0.5	35.6	-7.1
C=C/C(C)=C/CC1C(=C)CCC2C(C)(C(=O)O)CCCC12C (stereo not drawn)	1.9	6.2	-0.9	-4.5	5.5	.	.
CCOC(=O)c1cnc(-n2nc(C)cc2C)nc1NC1CCCCC1	0.8	3.9	41.7*	0.4	8.0	19.4	-2.7
O=C(NCCc1c[nH]c2ccccc12)C(=O)Nc1cc2c3c(c1)CC(=O)N3CCC2	3.6	12.9	14.2	7.1	8.7	.	.
O=C(c1ccc2c(=O)n(Cc3ccccc3)c(=S)[nH]c2c1)N1CCOCC1	11.0	19.4	10.0	7.1	8.5	.	.
NC(N)=NC(N)=Nc1cccc2ccccc12	4.3	2.7	82.5*	4.2	5.2	10.8	5.0
Cc1cccc(NC2=C(NC(=O)c3ccccc3)C(=O)c3ccccc3C2=O)c1	6.5	10.9	73.4*	21.1	4.8	58.3*	10.7	Fluor interf inh=>100
C/C(=N\NC(=O)CN1CCN(S(=O)(=O)c2ccc(C)cc2)CC1)c1cccnc1	5.9	5.2	-1.7	6.1	-4.3	.	.
CCOc1ccccc1NC(=O)NNC(=O)COc1cccc(C)c1C	-3.2	-5.9	10.2	5.6	0.6	.	.
O=C1C(=C(O)c2ccccc2)C(=O)c2ccccc21	-6.2	2.5	41.5*	2.5	-0.4	13.1	-7.0
CCOC(=O)c1nn(-c2ccccc2)c(=O)c2c(N)scc12	5.5	8.7	55.5*	13.7	1.3	21.6	1.9
CSc1nc(C)cc(-c2cc(C(=O)Nc3ccccc3)on2)n1	.	.	11.2	.	-0.6	.	.
O=C(O)c1c[nH]c2ccc([N+](=O)[O-])cc2c1=O	1.6	-3.6	.	11.2	.	.	.
CC1Oc2cc3oc4c(O)c5c(cc4c(=O)c3c(O)c2C1(C)C)C=CC(C)(C)O5 (stereo not drawn)	.	.	4.1	.	8.6	.	.
[C-]#[N+][C@H](O[C@@H]1O[C@H](CO)[C@@H](O)[C@H](O)[C@H]1O)c1ccccc1	4.2	-4.9	-2.4	0.4	7.5	.	.
COc1ccc(C(=O)COC(=O)c2cnc(C)cn2)cc1OC	-3.3	-0.2	-6.1	-1.6	4.7	.	.
COc1cccc2c1C(=O)C=C(C)C2=O	1.5	2.6	56.1*	10.6	0.8	65.3*	4.9	Fluor interf inh=>100
CN(C(=O)CC1C(=O)NCCN1Cc1ccc(F)c(F)c1)C1CCCCC1 (stereo not drawn)	4.0	1.2	12.3	9.3	2.1	.	.
CN1CCN(S(=O)(=O)c2ccc(SCCOc3ccc(Cl)cc3)nc2)CC1	15.9	-5.5	50.7*	6.5	-4.5	14.6	7.3
COc1ccc2cc1Oc1ccc(cc1)C[C@H]1c3c(cc4c(c3Oc3cc5c(cc3OC)CCN(C)[C@@H]5C2)OCO4)CCN1C	2.0	0.2	49.2*	-5.9	1.0	18.2	-6.0
SMILES	PAFAH1B2 FP inh	PAFAH2 FP inh	Apaf1 inhib	PAFAH1B3 FP inh	pPAFAH FP inh	Apaf-1 inh conf	Rh110 quench	others
Cc1cc(N(CCO)CCO)ccc1N=Nc1cc(F)ccc1F	1.5	7.3	40.4*	-5.7	18.6	21.7	14.5
COc1cccc(NC(=O)c2ccco2)c1	-1.5	0.5	4.7	-1.6	3.5	.	.
O=C1/C(=C2\C(=O)N(Cc3ccc(F)cc3)c3ccccc32)SC(=S)N1CCS(=O)(=O)O	3.9	-0.9	7.6	4.8	5.9	.	.
COC(=O)c1sccc1NC(=O)Nc1ccccc1Cl	-4.6	-6.0	-0.7	-5.7	.	.	.
Cc1cc(C(=O)OCC(=O)NC2CCS(=O)(=O)C2)c2ccccc2n1 (stereo not drawn)	5.7	1.0	-1.8	9.5	-0.2	.	.
Nc1ccc(-c2nc3cc([N+](=O)[O-])ccc3o2)cc1	1.7	0.7	-6.5	4.7	-2.2	.	.
COc1cccc(CCC(=O)N2CCC(n3nccc3NC(=O)CC(C)C)CC2)c1	-0.3	-4.2	3.1	-5.3	3.6	.	.
CCN1CCN(Cc2ccc(NC(=O)c3cc(NC(=O)c4ccno4)cc(OC)c3)cc2C(F)(F)F)CC1	-2.0	-10.0	15.2	-3.4	-7.0	.	.
Cc1cccc(NC(=O)CN2CCN(C(=O)c3oc4c(Cl)cccc4c3C)CC2)c1C	0.3	4.6	69.9*	-1.6	-1.4	17.3	7.9
Cc1ccc(NC2=C(NCCO)C(=O)c3ccccc3C2=O)cc1	-2.7	8.6	78.1*	21.6	-4.2	61.2*	0.4	Fluor interf inh=>100
CCOc1ccccc1C(=O)NCC(=O)N1CCN(Cc2ccc3c(c2)OCO3)CC1	-1.8	5.7	2.9	2.0	1.6	.	.
C/C=C(\C)C(=O)OC1CC(C)(C)C[C@H]2C3=CC[C@@H]4[C@@]5(C)CCC(O[C@@H]6O[C@@H](C(=O)O)[C@@H](O)C(O[C@@H]7OC[C@H](O)[C@@H](O)[C@@H]7O[C@@H]7OC(CO)C(O)[C@@H](O)[C@@H]7O)C6O[C@@H]6OC(CO)C(O)C(O)C6O)[C@@](C)(CO)[C@@H]5CC[C@]4(C)[C@]3(C)CC(O)[C@@]12CO (stereo partly drawn)	1.8	-8.7	-0.8	-8.3	-0.2	.	.
O=C1C(=O)N(CCN2CCOCC2)C(c2ccccc2)/C1=C(\O)c1ccc2c(c1)OCCO2 (stereo not drawn)	4.6	5.6	50.3*	6.4	0.6	0.6	5.3
Cc1ccc2nc(/C(C#N)=C\c3ccc(N4CCOCC4)o3)[nH]c2c1	-46.1	-65.9	44.1*	-69.6	10.5	17.5	-28.1
CCN1CCN(c2cc(N3CCN(C(=O)c4ccco4)CC3)c3c4c(onc24)-c2ccccc2C3=O)CC1	1.4	-18.9	41.8*	-2.6	27.3*	28.7	6.9
C/C(=N/NC(=O)Cc1cc(=O)[nH][nH]1)c1ccc([N+](=O)[O-])cc1	2.3	1.4	54.9*	6.5	5.5	8.5	-5.5
c1csc(-c2nc3c4ccccc4c4ccccc4c3[nH]2)c1	16.1	11.1	44.2*	5.0	23.8	32.5	12.1
C#CCOCCOCCOCCNc1nc(N2CCN(C(=O)CCCCCCCCCCNC(=O)Cn3cc(CCCCCN)nn3)CC2)nc(N2CCN(C(=O)CCCCCCCCCCNC(=O)[C@H]([C@@H](C)CC)n3cc(CCCCN=C(N)N)nn3)CC2)n1	-1.5	0.6	85.4*	11.4	14.3	69.1*	3.0	Fluor interf inh=>100
CN(c1ccccc1)S(=O)(=O)c1cccc(C(=O)NCc2ccccc2CN2CCCC2)c1	-1.2	4.3	52.0*	2.1	0.7	20.6	5.8
